According to publication PMC10883374 (Science Advances, 2022):
Where a chain is given by its changes, count along the chain named.

Tests used:
[1] = target: T1, D190A hSAMTOR interaction with GATOR1-KICSTOR (Homo sapiens, UniProt Q1RMZ1, D190A); experiment: Co-IP of Flag-hSAMTOR-D190A with HA-Nprl3 and Myc-Kaptin with or without SAM; format: biochemical; settings: HEK 293T cell lysates, 0.5 mM SAM
T1 sequence (Q1RMZ1 1-405 D190A): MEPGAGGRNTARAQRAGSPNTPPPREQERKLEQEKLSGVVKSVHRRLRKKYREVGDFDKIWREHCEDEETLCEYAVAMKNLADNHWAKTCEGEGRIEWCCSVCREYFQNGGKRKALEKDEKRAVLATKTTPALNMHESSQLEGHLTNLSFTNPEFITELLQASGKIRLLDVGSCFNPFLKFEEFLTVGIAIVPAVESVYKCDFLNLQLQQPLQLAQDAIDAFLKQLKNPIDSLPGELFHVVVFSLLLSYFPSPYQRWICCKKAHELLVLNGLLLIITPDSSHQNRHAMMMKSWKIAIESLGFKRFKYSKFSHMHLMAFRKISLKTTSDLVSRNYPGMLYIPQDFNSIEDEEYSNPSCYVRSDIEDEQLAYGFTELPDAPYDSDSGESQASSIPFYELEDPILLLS

[2] = target: T2, D202A hSAMTOR interaction with GATOR1-KICSTOR (Homo sapiens, UniProt Q1RMZ1, D202A); experiment: Co-IP of Flag-hSAMTOR-D202A with HA-Nprl3 and Myc-Kaptin with or without SAM; format: biochemical; settings: HEK 293T cell lysates, 0.5 mM SAM
T2 sequence (Q1RMZ1 1-405 D202A): T1 sequence (Q1RMZ1 1-405 D190A) with A190D, D202A

[3] = target: dSAMTOR (WT, full-length) (Drosophila melanogaster, UniProt Q9W138); experiment: ITC ligand binding, WT dSAMTOR
Chain of dSAMTOR (WT, full-length) (Q9W138 whole entry, the tested form may be a part): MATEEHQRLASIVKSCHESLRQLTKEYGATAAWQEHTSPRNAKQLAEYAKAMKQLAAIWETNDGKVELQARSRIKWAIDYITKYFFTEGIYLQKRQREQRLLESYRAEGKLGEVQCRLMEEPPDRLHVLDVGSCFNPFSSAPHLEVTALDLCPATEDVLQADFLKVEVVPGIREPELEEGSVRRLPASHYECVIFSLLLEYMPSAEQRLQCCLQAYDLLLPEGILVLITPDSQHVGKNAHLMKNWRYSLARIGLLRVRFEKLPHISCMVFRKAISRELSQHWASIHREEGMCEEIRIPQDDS
Method in brief: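 Full-length dSAMTOR was expressed as His6-SUMO fusion in E. coli BL21 (DE3), Ni-NTA purified, tag-cleaved, then gel-filtered into 10 mM Hepes pH 7.5, 150 mM NaCl, 1 mM DTT. ITC ran at 25°C: 20 × 2 µl injections of 1 mM SAM or SAH into 0.2 mM protein, discarding an initial 0.8 µl injection, with a buffer background titration. Single-site nonlinear least-squares fit gave ΔH, n and Kd.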

[4] = target: V66W/E67P mutant dSAMTOR (Drosophila melanogaster, UniProt Q9W138, E67P/V66W); experiment: ITC ligand binding, V66W/E67P dSAMTOR
Chain of V66W/E67P mutant dSAMTOR (Q9W138 whole entry V66W/E67P, the tested form may be a part): as the sequence (Q9W138 whole entry, the tested form may be a part) above, with V66W, E67P counted along it
Method in brief: (§1)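 Tag-free dSAMTOR, expressed as His6-SUMO fusion in E. coli BL21(DE3), purified by Ni-NTA and gel filtration into 10 mM Hepes pH 7.5, 150 mM NaCl, 1 mM DTT. At 25°C, 1 mM SAM or SAH was titrated into 0.2 mM protein over 20 injections, with a background titration into buffer. Single-site fit gave Kd, ΔH and n; ΔG and ΔS were calculated. Runs: three for measurable binding, two for undetectable binding.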

[5] = target: T3, hSAMTOR MTase domain (residues 91 to 405) interaction with GATOR1-KICSTOR (Homo sapiens, UniProt Q1RMZ1); experiment: Co-IP of hSAMTOR C-terminal MTase domain; format: biochemical; settings: hSAMTOR CTD alone, HEK 293T cell lysates, 0.5 mM SAM
T3 sequence (Q1RMZ1 91-405): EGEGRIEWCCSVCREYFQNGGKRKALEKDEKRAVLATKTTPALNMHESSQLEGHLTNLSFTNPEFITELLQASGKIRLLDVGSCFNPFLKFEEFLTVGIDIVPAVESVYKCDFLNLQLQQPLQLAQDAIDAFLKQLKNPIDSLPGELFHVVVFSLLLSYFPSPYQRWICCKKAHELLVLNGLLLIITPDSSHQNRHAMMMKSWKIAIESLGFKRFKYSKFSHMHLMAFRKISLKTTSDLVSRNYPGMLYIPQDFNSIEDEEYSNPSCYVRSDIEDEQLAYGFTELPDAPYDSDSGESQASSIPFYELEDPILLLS
T3 sequence (Q12980 1-569 partner): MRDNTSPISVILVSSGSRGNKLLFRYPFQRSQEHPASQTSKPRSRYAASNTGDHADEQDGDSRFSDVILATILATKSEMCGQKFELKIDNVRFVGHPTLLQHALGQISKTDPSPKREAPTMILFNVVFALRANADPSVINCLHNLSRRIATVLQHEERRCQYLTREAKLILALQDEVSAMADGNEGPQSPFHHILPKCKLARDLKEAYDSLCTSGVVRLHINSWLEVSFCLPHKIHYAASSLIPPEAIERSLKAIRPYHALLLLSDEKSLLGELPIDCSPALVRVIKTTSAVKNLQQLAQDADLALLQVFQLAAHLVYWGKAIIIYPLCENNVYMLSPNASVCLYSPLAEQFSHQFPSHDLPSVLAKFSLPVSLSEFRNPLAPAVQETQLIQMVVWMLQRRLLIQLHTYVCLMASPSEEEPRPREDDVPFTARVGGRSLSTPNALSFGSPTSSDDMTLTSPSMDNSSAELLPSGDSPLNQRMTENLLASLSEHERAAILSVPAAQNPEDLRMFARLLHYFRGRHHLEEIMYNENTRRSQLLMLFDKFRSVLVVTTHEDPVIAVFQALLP
T3 sequence (Q9Y664 1-436 partner): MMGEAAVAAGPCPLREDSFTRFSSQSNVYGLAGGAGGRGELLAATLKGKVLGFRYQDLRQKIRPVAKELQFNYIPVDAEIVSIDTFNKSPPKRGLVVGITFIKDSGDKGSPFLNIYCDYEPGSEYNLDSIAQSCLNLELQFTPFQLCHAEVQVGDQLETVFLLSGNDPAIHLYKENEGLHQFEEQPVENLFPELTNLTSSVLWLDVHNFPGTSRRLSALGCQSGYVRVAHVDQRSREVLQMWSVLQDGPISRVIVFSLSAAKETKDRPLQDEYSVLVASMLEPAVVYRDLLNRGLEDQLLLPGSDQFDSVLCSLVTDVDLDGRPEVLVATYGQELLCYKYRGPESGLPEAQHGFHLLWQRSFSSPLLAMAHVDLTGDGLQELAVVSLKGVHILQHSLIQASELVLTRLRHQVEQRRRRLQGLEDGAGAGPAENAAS

[6] = target: N-terminal truncated dSAMTOR (Δ1-64) (Drosophila melanogaster, UniProt Q9W138); experiment: ITC ligand binding, Δ1-64 dSAMTOR
Chain of N-terminal truncated dSAMTOR (Δ1-64) (Q9W138 65-302, stated change not applied): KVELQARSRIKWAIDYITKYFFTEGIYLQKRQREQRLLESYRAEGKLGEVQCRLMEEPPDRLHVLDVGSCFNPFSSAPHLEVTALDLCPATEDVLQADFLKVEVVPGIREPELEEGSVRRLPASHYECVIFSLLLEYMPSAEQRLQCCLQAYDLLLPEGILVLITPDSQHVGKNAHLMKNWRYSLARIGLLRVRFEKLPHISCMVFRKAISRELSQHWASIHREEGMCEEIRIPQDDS
Method in brief: as §1

C[S+](CC[C@H](N)C(=O)[O-])C[C@H]1O[C@@H](n2cnc3c(N)ncnc32)[C@H](O)[C@@H]1O (some centres unmarked) [SAM, S-adenosylmethionine]
effect of SAM on interaction of hSAMTOR with GATOR1-KICSTOR (co-IP) [1]: comparable interactions with GATOR1 and KICSTOR in both the absence and presence of SAM | effect of SAM on interaction of hSAMTOR with GATOR1-KICSTOR (co-IP) [2]: comparable interactions with GATOR1 and KICSTOR in both the absence and presence of SAM | Kd [3]: 10.7 ± 0.88 µM | TΔS ([3]; ITC, 25°C, WT dSAMTOR): 4.66 kcal/mol | n value ([3]; ITC, 25°C, WT dSAMTOR): 0.75 ± 0.08 | ΔH ([3]; ITC, 25°C, WT dSAMTOR): -2.12 ± 0.05 kcal/mol | Kd [4]: 9.47 ± 0.81 µM | n value ([4]; ITC, 25°C, V66W/E67P dSAMTOR): 0.88 ± 0.02 | ΔH ([4]; ITC, 25°C, V66W/E67P dSAMTOR): -3.01 ± 0.08 kcal/mol | effect of SAM on interaction of the MTase domain with GATOR1-KICSTOR (co-IP) [5]: no apparent effect | Kd [6]: 6.78 ± 0.75 µM | TΔS ([6]; ITC, 25°C, Δ1-64 dSAMTOR): 5.89 kcal/mol | n value ([6]; ITC, 25°C, Δ1-64 dSAMTOR): 0.91 ± 0.01 | ΔH ([6]; ITC, 25°C, Δ1-64 dSAMTOR): -1.16 ± 0.01 kcal/mol
